Source: ChEMBL document CHEMBL1148276, “Oral bioavailability of a new class of micro-opioid receptor agonists containing 3,6-bis[Dmt-NH(CH(2))(n)]-2(1H)-pyrazinone with central-mediated analgesia” (J Med Chem, 2004)

Experiments:
[1] = biological target: Delta-type opioid receptor (Rattus norvegicus, UniProt P33533); assay: Compound was tested for binding affinity towards opioid receptor delta 1 by displacing [3H]DPDPE radioligand in rat brain P2 synaptosomes membranes.; format: cell membranes
In short: (§1)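 Competition binding at equilibrium (2.5 h, 22 °C) on rat brain P2 synaptosomal membranes, preincubated to strip endogenous opioids, washed with protease inhibitor, stored in 20% glycerol at -80 °C; [3H]DAMGO (μ) or [3H]DPDPE (δ); nonspecific binding with 2 μM unlabeled peptide; GF/C filtration; Ki by Cheng-Prusoff, duplicates, 5-8 doses, 3-5 preparations.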

[2] = tested on: Opioid receptors; mu & delta; assay: Selectivity ratio of Ki of delta-opioid receptor to mu-opioid receptor; format: protein assay; in short: as §1
Mu-type opioid receptor [3] = biological target: Mu-type opioid receptor (Rattus norvegicus, UniProt P33535); assay: Compound was tested for binding affinity towards Opioid receptor mu 1 by displacing [3H]DAGO radioligand in rat brain P2 synaptosomes membranes.; format: cell membranes
Sequence of Mu-type opioid receptor (Rattus norvegicus, UniProt P33535) (P33535 whole entry): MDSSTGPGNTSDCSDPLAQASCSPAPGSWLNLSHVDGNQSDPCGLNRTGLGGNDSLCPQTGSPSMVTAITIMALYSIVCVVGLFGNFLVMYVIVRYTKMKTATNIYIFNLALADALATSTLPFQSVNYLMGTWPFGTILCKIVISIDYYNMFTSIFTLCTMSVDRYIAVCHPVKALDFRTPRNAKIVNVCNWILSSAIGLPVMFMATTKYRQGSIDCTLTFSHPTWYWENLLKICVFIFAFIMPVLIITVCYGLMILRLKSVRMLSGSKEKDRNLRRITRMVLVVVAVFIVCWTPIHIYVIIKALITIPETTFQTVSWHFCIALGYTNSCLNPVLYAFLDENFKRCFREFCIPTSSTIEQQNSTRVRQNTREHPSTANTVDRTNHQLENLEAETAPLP

[4] = biological target: Delta-type opioid receptor (Mus musculus, UniProt P32300); assay: Compound was tested for opioid receptor delta 1 agonism or antagonism in mouse vas deferens; format: functional, tissue-based
Sequence of Delta-type opioid receptor (Mus musculus, UniProt P32300) (P32300 whole entry): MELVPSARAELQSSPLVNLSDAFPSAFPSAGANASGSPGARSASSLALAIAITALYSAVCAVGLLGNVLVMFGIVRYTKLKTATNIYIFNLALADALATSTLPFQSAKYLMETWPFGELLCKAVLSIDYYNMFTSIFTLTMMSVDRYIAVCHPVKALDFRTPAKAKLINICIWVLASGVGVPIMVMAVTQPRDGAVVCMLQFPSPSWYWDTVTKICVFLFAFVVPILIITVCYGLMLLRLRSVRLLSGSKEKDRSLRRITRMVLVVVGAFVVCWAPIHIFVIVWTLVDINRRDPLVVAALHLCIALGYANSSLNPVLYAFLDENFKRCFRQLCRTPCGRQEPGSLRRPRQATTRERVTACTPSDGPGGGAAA

Mu-type opioid receptor [5] = biological target: Mu-type opioid receptor (Cavia porcellus, UniProt P97266); assay: Compound was tested for Opioid receptor mu 1 agonism in isolated tissues from guinea pig ileum; format: functional, tissue-based
Sequence of Mu-type opioid receptor (Cavia porcellus, UniProt P97266) (P97266 whole entry): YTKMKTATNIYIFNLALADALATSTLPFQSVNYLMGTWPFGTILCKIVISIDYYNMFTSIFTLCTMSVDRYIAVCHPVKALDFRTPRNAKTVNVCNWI

Mus musculus [6] = assay: Potency relative to morphine in hot plate test in mice, intracerebroventricularly; Vale ranges from 18-21; format: functional
Mus musculus [7] = species on record: Mus musculus; assay: Potency relative to morphine in hot plate test in mice, perorally; Vale ranges from 0.16-0.24; format: functional
Mus musculus [8] = assay: Potency relative to morphine in hot plate test in mice, subcutaneously; format: functional
Mus musculus [9] = assay: Potency relative to morphine in tail flick test in mice, intracerebroventricularly; Vale ranges from 50-63; format: functional
In short: (§2)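 Male Swiss-Webster mice (20-25 g); radiant-heat tail-flick, baseline 2-3 s, cutoff 8 s; dosing icv or sc in saline pH 7, po in water; readings from 10, 15 or 30 min respectively until return to baseline; AUC of latency vs time, 5-7 mice per point; relative potency from doses giving analgesia equivalent to morphine.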

Mus musculus [10] = species on record: Mus musculus; assay: Potency relative to morphine in tail flick test in mice, perorally; format: functional; in short: as §2
Mus musculus [11] = assay: Potency relative to morphine in tail flick test in mice, subcutaneously; format: functional; in short: as §2

Sequence of Delta-type opioid receptor (Rattus norvegicus, UniProt P33533) (P33533 whole entry): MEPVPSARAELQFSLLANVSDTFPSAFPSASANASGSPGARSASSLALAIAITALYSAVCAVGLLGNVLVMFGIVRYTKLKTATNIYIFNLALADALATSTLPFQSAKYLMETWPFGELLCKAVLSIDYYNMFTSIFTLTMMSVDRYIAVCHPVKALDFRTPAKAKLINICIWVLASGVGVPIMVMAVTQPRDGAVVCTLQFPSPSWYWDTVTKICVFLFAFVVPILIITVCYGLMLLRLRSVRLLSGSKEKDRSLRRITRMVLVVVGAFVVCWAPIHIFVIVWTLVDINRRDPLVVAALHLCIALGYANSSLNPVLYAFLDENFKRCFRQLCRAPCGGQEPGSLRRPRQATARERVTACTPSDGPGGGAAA

Cc1nc(CNC(=O)C(N)Cc2ccc(O)cc2)c(=O)[nH]c1CNC(=O)C(N)Cc1ccc(O)cc1 (stereo not given)
Ki [1]: 1830 nM
Ratio [2]: 4

Cc1nc(CCNC(=O)C(N)Cc2ccc(O)cc2)c(=O)[nH]c1CCNC(=O)C(N)Cc1ccc(O)cc1 (stereo not given)
Ki [1]: 2900 nM
Ki (Mu-type opioid receptor [3]): 309 nM
Ratio [2]: 9.4

Cc1cc(O)cc(C)c1CC(N)C(=O)NCCc1nc(O)c(CCNC(=O)C(N)Cc2c(C)cc(O)cc2C)nc1C (stereo not given)
Ki [1]: 7.26 nM
IC50 [4]: > 10000 nM
IC50 (Mu-type opioid receptor [5]): 12.9 nM

Cc1cc(O)cc(C)c1CC(N)C(=O)NCc1nc(O)c(CNC(=O)C(N)Cc2c(C)cc(O)cc2C)nc1C (stereo not given)
Ki [1]: 15.7 nM
IC50 [4]: > 10000 nM
IC50 (Mu-type opioid receptor [5]): 1690 nM
Ki (Mu-type opioid receptor [3]): 1.16 nM
Ratio [2]: 13.5

Cc1cc(O)cc(C)c1CC(N)C(=O)NCCCc1nc(O)c(CCCNC(=O)C(N)Cc2c(C)cc(O)cc2C)nc1C.Cl.Cl (stereo not given)
Activity (Mus musculus [6]): 21
Activity (Mus musculus [7]): 0.24
Activity (Mus musculus [8]): 0.55
Activity (Mus musculus [9]): 63
Activity (Mus musculus [10]): 0.42
Activity (Mus musculus [11]): 0.63
Ki [1]: 13.2 nM
IC50 [4]: > 1000 nM
IC50 (Mu-type opioid receptor [5]): 1.33 nM
Ki (Mu-type opioid receptor [3]): 0.042 nM
Ratio [2]: 307

Cc1nc(CCCCNC(=O)C(N)Cc2ccc(O)cc2)c(O)nc1CCCCNC(=O)C(N)Cc1ccc(O)cc1 (stereo not given)
Ki [1]: 2190 nM
Ki (Mu-type opioid receptor [3]): 70.2 nM
Ratio [2]: 31

Cc1cc(O)cc(C)c1CC(N)C(=O)NCCCCc1nc(O)c(CCCCNC(=O)C(N)Cc2c(C)cc(O)cc2C)nc1C (stereo not given)
Ki [1]: 23.2 nM
IC50 [4]: 41.5 nM
IC50 (Mu-type opioid receptor [5]): 1.9 nM
Ki (Mu-type opioid receptor [3]): 0.114 nM
Ratio [2]: 204

Cc1nc(CCCNC(=O)C(N)Cc2ccc(O)cc2)c(O)nc1CCCNC(=O)C(N)Cc1ccc(O)cc1 (stereo not given)
Ki [1]: 435 nM
Ki (Mu-type opioid receptor [3]): 25.7 nM
Ratio [2]: 17
